Assays:
[1] = target: T1, Integrin alpha-4/beta-1 (Homo sapiens, UniProt P05556+P13612); experiment: Inhibition of CS-1 fragment binding to Very late antigen 4 (VLA-4) expressed in Ramos cells; assay type: cell-based
[2] = target: T1, Integrin alpha-4/beta-1; experiment: Inhibition of CS-1 fragment binding to Very late antigen 4 expressed in Ramos cells in 10% fetal bovine serum(FBS); assay type: cell-based
[3] = Half-life period in cynomolgus monkey; assay type: ADME; conditions: cercopithecidae, in vivo
[4] = Oral bioavailability in cynomolgus monkey; assay type: ADME, organism-based, Macaca fascicularis; conditions: in vivo
[5] = Cmax in cynomolgus monkey by iv administration; assay type: ADME, organism-based; design: route intravenous; conditions: cercopithecidae, in vivo
[6] = Cmax in cynomolgus monkey by po administration; assay type: ADME, organism-based; design: route oral; conditions: cercopithecidae, in vivo
[7] = Pharmacokinetic property(Vdss) in cynomolgus monkey; assay type: ADME, organism-based; conditions: cercopithecidae, in vivo; read-out: Vdss
[8] = Plasma clearance in cynomolgus monkey; assay type: ADME, organism-based; conditions: cercopithecidae
[9] = tested on: Mus musculus; experiment: Inhibition of eosinophil infiltration in the murine asthma model tested in vivo at a dose of 10 mg/kg (intravenous); assay type: functional; conditions: route intranasal, in the assay text read “intranasal” for “intravenous”
Method in brief: (§1)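 Mice were ovalbumin-sensitized and challenged. Twenty-four hours after the final OVA challenge, they were exsanguinated and the right lung lavaged (0.4 mL saline ×3). Total BAL cells were counted, then the pelleted cells were smeared, stained with Discombe's fluid (eosin/acetone) and counterstained with 0.07% methylene blue for eosinophil counts. Inhibition is expressed relative to OVA-challenged animals.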

[10] = tested on: Mus musculus; experiment: Inhibition of eosinophil infiltration in the murine asthma model tested in vivo at a dose of 5 mg/kg (intravenous); assay type: functional; method in brief: as §1
[11] = tested on: Mus musculus; experiment: Inhibition of eosinophil infiltration in the murine asthma model tested in vivo by po administration at a dose of 10 mg/kg (peroral); assay type: functional; method in brief: as §1
[12] = tested on: Mus musculus; experiment: Inhibition of eosinophil infiltration in the murine asthma model tested in vivo by po administration at a dose of 25 mg/kg (peroral); assay type: functional; method in brief: as §1
[13] = tested on: Mus musculus; experiment: Reduction in eosinophil count in murine asthma model tested in vivo by at a dose of 10 mg/kg (intravenous); assay type: functional; method in brief: as §1
[14] = tested on: Mus musculus; experiment: Reduction in eosinophil count in murine asthma model tested in vivo by po administration at a dose of 10 mg/kg (peroral); assay type: functional; method in brief: as §1
[15] = tested on: Mus musculus; experiment: Reduction in eosinophil count in murine asthma model tested in vivo by po administration at a dose of 25 mg/kg (peroral); assay type: functional; method in brief: as §1
[16] = tested on: Mus musculus; experiment: Eosinophil count in murine asthma model tested in vivo at a dose of 5 mg/kg (intravenous)

T1 sequence (P05556 whole entry, the tested form may be a part): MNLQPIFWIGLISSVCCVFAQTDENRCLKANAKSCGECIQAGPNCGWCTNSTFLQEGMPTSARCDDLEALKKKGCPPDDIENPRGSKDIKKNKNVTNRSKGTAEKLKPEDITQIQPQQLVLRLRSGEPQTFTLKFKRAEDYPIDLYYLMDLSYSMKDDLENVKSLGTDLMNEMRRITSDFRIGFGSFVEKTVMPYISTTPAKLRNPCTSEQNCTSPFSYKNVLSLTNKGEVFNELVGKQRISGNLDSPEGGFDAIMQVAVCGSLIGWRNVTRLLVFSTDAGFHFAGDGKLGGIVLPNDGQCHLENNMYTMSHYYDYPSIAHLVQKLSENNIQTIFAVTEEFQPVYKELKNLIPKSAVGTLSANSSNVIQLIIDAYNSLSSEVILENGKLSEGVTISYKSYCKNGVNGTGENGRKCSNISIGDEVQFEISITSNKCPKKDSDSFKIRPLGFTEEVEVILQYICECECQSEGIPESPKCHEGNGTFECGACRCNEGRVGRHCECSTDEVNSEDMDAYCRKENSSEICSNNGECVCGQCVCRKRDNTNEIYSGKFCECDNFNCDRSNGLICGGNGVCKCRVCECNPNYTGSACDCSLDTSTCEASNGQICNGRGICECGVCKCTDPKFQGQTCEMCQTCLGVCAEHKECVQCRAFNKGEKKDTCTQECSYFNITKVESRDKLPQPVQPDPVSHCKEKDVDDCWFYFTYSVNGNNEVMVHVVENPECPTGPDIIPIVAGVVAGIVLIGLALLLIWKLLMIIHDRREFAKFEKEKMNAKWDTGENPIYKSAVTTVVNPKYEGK
T1 sequence (P13612 whole entry, the tested form may be a part): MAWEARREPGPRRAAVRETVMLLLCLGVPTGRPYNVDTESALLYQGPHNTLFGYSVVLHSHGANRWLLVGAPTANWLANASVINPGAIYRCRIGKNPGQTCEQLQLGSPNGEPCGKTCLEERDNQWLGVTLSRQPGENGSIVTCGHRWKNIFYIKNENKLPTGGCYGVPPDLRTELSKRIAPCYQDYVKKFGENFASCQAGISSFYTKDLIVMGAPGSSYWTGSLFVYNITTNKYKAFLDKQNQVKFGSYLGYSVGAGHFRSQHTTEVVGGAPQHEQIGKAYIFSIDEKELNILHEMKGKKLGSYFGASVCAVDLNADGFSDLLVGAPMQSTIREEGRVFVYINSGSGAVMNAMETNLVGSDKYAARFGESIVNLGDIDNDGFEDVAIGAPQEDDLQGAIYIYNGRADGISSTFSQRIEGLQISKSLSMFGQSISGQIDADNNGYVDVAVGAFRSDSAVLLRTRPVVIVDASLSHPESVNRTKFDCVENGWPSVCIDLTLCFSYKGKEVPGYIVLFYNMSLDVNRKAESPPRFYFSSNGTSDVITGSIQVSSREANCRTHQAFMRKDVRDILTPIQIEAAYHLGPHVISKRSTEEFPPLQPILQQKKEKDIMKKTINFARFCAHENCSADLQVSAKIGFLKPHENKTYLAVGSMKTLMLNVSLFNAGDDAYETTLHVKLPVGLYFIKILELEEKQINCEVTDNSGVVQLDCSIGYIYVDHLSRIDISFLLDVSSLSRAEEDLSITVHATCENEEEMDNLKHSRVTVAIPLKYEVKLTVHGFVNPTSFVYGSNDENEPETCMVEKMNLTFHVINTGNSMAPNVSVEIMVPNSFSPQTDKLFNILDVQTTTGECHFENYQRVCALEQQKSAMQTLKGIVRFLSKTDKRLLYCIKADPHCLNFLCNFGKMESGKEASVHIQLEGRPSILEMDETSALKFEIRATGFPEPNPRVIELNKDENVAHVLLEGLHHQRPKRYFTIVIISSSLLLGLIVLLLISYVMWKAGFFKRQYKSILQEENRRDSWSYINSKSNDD

Question: With `O=C(O)CC[C@H](NS(=O)(=O)c1ccc2ccccc2c1)C(=O)N[C@@H](Cc1ccccc1)C(=O)O` as the compound, how does the IC50 [1] read?
Answer: Its IC50 is 180 nM.

Question: For `O=C(O)CN(CC(=O)N[C@@H](Cc1ccc(OCc2c(Cl)cccc2Cl)cc1)C(=O)O)S(=O)(=O)c1ccc(F)cc1`, which IC50 [2] is on record?
Answer: The IC50 was 10 nM.

Question: And the IC50 [1]?
Answer: Its IC50 is 0.7 nM.

Question: For `CN([C@@H](CCC(=O)O)C(=O)N[C@@H](Cc1ccc(OCc2c(Cl)cccc2Cl)cc1)C(=O)O)S(=O)(=O)c1ccccc1`, which IC50 [2] is on record?
Answer: The IC50 was 2 nM.

Question: And the IC50 [1]?
Answer: The IC50 was 0.1 nM.

Question: For `CN([C@@H](CCC(=O)O)C(=O)N[C@@H](Cc1ccc(OCc2c(Cl)cccc2Cl)cc1)C(=O)O)S(=O)(=O)c1ccc2ccccc2c1`, which IC50 [1] is on record?
Answer: Its IC50 is 1 nM.

Question: Which results are given for `O=C(O)CN(CC(=O)N[C@@H](Cc1ccc(OCc2c(Cl)cccc2Cl)cc1)C(=O)O)S(=O)(=O)c1ccccn1`?
Answer: IC50 [2]: 10 nM; IC50 [1]: 1.5 nM

Question: What does the source list for `O=C(O)CN(CC(=O)N[C@@H](Cc1ccc(OCc2c(Cl)cccc2Cl)cc1)C(=O)O)S(=O)(=O)c1ccccc1`?
Answer: half-life [3]: 6.6 min; bioavailability [4]: 26.9%; Cmax [5]: 528 ng/mL; Cmax [6]: 101 ng/mL; Vd [7]: 0.303 L/kg; clearance [8]: 58.8 mL/min/kg; EOS inhibition [9]: 50%; EOS inhibition [10]: 28%; EOS inhibition [11]: 69%; EOS inhibition [12]: 75%; EOS count [13]: 4.36 10^5 cells; EOS count [14]: 2.67 10^5 cells; EOS count [15]: 2.16 10^5 cells; IC50 [2]: 8 nM; IC50 [1]: 0.6 nM; EOS count [16]: 6.26 10^5 cells

Question: What does the source list for `O=C(O)CN(CC(=O)N[C@@H](Cc1ccc(OCc2c(Cl)cccc2Cl)cc1)C(=O)O)S(=O)(=O)c1cccs1`?
Answer: IC50 [2]: 10 nM; IC50 [1]: 0.8 nM

Question: Which IC50 [1] does the source give for `CN([C@@H](CC(=O)O)C(=O)N[C@@H](Cc1ccc(OCc2c(Cl)cccc2Cl)cc1)C(=O)O)S(=O)(=O)c1ccccc1` here?
Answer: Its IC50 is 2 nM.

Question: With `O=C(O)CC[C@H](NS(=O)(=O)c1ccc2ccccc2c1)C(=O)N[C@@H](Cc1ccc(OCc2c(Cl)cccc2Cl)cc1)C(=O)O` as the compound, how does the IC50 [1] read?
Answer: The IC50 was 2 nM.
